Laboratory results as given in ChEMBL document CHEMBL1145964, “Antineoplastic agents. 487. Synthesis and biological evaluation of the antineoplastic agent 3,4-methylenedioxy-5,4'-dimethoxy-3'-amino-Z-stilbene and derived amino acid amides” (J Med Chem, 2003).
pIC50: −log10 of the molar value. ≈ marks a conversion by molar mass, not a printed value. Where “and” joins values, the source holds several entries; their conditions need not be identical. Equal entries are not always repeated.

How the values were obtained:
[1] = Inhibitory activity against prostate DU145 cell line; assay type: functional; conditions: Homo sapiens, DU-145
[2] = Inhibitory activity against CNS SF-295 cell line; assay type: functional; conditions: Homo sapiens
[3] = Inhibitory activity against lung NSC NCI-H460 cell line; assay type: functional; conditions: Homo sapiens
[4] = Inhibitory activity against colon KM2OL2 cell line; assay type: functional; conditions: Homo sapiens
[5] = Inhibitory activity against pancreatic BXPC-3 cell line; assay type: functional; conditions: Homo sapiens
MCF7 [6] = assay: Inhibitory activity against breast MCF-7 cell line; assay type: functional; conditions: Homo sapiens
[7] = molecular target: Tubulin alpha chain (Sus scrofa) (UniProt P02550); assay: Percent inhibitory activity (5 uM) against colchicine binding to tubulin […]; conditions: Homo sapiens
Chain of Tubulin alpha chain (Sus scrofa) (P02550 whole entry, looked up): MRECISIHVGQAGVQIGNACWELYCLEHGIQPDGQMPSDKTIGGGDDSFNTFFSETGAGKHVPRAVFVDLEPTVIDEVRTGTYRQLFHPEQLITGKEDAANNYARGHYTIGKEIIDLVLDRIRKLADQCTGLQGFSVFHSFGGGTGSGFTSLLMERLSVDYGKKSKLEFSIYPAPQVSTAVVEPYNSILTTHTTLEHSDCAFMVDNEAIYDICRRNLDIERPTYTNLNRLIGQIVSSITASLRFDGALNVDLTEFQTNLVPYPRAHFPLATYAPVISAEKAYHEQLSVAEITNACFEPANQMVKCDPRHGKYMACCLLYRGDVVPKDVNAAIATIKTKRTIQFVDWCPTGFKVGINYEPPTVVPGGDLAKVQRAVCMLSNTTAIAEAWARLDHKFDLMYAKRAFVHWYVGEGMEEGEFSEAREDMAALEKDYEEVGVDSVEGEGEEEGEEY
Method in brief: (§1)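 Binding of [³H]colchicine to purified tubulin, not a cell assay: reaction mixtures held 1.0 µM tubulin, 5.0 µM [³H]colchicine and test compound at 2 or 5 µM as indicated. Read-out is percent inhibition of colchicine binding.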

P388 = assay: Inhibitory activity against leukemia P388 cell line; assay type: functional; conditions: Mus musculus, read-out: ED50 (the source's name)
[8] = molecular target: Tubulin alpha chain (Sus scrofa) (UniProt P02550); assay: Percent inhibitory activity (2 uM) against colchicine binding to tubulin […]; conditions: Homo sapiens; method in brief: as §1
[9] = molecular target: Tubulin alpha chain (Sus scrofa) (UniProt P02550); assay: Percent inhibitory activity (20 uM) against colchicine binding to tubulin […]; conditions: Homo sapiens
Method in brief: (§2)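 Cell-free colchicine-binding test: reaction mixtures held 1.0 µM tubulin, 5.0 µM [³H]colchicine and inhibitor at the stated level; percent inhibition of radiolabel binding recorded.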

MCF7 [10] = assay: Mitotic index in MCF-7 breast cancer cells was determined; assay type: functional, Homo sapiens
[11] = molecular target: Tubulin alpha chain (Sus scrofa) (UniProt P02550); assay: Percent inhibitory activity (100 uM) against colchicine binding to tubulin […]; conditions: Homo sapiens; method in brief: as §2
Tubulin [12] = assay: Inhibitory activity against tubulin (1.0 mg/mL) assembly was determined; conditions: Homo sapiens
Mus musculus = organism: Mus musculus; assay: Inhibitory activity against murine colon 26 adenocarcinoma cell; assay type: functional
Tubulin [13] = assay: Inhibitory activity against tubulin (1.0 mg/mL) assembly was determined; conditions: Homo sapiens; remark: listed apart in the source
[14] = Inhibitory activity against prostate DU145; assay type: functional; conditions: Homo sapiens, DU-145, Prostate gland
MCF7 [15] = assay: Inhibitory activity against breast cancer cell line MCF-7; assay type: functional; conditions: Homo sapiens
[16] = Inhibitory activity against pancreatic cell line BXPC-3; assay type: functional; conditions: Homo sapiens
[17] = molecular target: Tubulin alpha chain (Sus scrofa) (UniProt P02550); assay: Percent inhibitory activity (5 uM) against colchicine binding to […]; conditions: Homo sapiens

GI50 (MCF7 [6]) | EC50 (P388) | inhibition [9] | inhibition [11] | pIC50 (Tubulin [12]) | pIC50 (Tubulin [13]) | GI50 (MCF7 [15]) | Structure (SMILES) | GI50 [1] | GI50 [2] | GI50 [3] | GI50 [4] | GI50 [5] | inhibition [7] | inhibition [8] | Mitotic index (MCF7 [10]) | pIC50 (Mus musculus) | GI50 [14] | GI50 [16] | inhibition [17]
0.014 µg/mL (≈ 0.0393 µM) | 0.0199 µg/mL (≈ 0.0558 µM) | 31% | 66% | < 4.40 |  |  | COc1ccc(/C=C\c2cc(OC)c3c(c2)OCO3)cc1NC(=O)CN | 0.0028 µg/mL (≈ 0.00786 µM) | 0.059 µg/mL (≈ 0.166 µM) | 0.0042 µg/mL (≈ 0.0118 µM) | 0.012 µg/mL (≈ 0.0337 µM) | 0.025 µg/mL (≈ 0.0702 µM) |  |  | 52 |  |  |  | 
> 10 µg/mL | > 10 µg/mL |  |  |  |  |  | COc1ccc(/C=C/c2cc(OC)c3c(c2)OCO3)cc1[N+](=O)[O-] | > 10 µg/mL | 4.6 µg/mL (≈ 14 µM) | > 10 µg/mL | > 10 µg/mL | > 10 µg/mL |  |  |  |  |  |  | 
0.044 µg/mL (≈ 0.0985 µM) | 0.0585 µg/mL (≈ 0.131 µM) |  | 16% | < 4.40 |  |  | COc1ccc(/C=C\c2cc(OC)c3c(c2)OCO3)cc1NC(=O)C(N)Cc1ccccc1 (stereo not given) | 0.04 µg/mL (≈ 0.0896 µM) | 1.7 µg/mL (≈ 3.81 µM) | 0.044 µg/mL (≈ 0.0985 µM) | 0.034 µg/mL (≈ 0.0761 µM) | 0.2 µg/mL (≈ 0.448 µM) |  |  | 52 |  |  |  | 
0.017 µg/mL (≈ 0.044 µM) | 0.172 µg/mL (≈ 0.445 µM) | 22% | 64% | < 4.40 |  |  | COc1ccc(/C=C\c2cc(OC)c3c(c2)OCO3)cc1NC(=O)C(N)CO (stereo not given) | 0.014 µg/mL (≈ 0.0362 µM) | 0.049 µg/mL (≈ 0.127 µM) | 0.042 µg/mL (≈ 0.109 µM) | 0.019 µg/mL (≈ 0.0492 µM) | 0.027 µg/mL (≈ 0.0699 µM) |  |  | 35 |  |  |  | 
0.035 µg/mL (≈ 0.0721 µM) | 0.0653 µg/mL (≈ 0.134 µM) |  | 16% | < 4.40 |  |  | COc1ccc(/C=C\c2cc(OC)c3c(c2)OCO3)cc1NC(=O)C(N)Cc1c[nH]c2ccccc12 (stereo not given) | 0.04 µg/mL (≈ 0.0824 µM) | 0.042 µg/mL (≈ 0.0865 µM) | 0.053 µg/mL (≈ 0.109 µM) | 0.018 µg/mL (≈ 0.0371 µM) | 0.044 µg/mL (≈ 0.0906 µM) |  |  | 57 |  |  |  | 
 | 0.227 µg/mL (≈ 0.689 µM) |  |  |  | 6.41 | 0.36 µg/mL (≈ 1.09 µM) | COc1ccc(/C=C\c2cc(OC)c3c(c2)OCO3)cc1[N+](=O)[O-] |  | 0.33 µg/mL (≈ 1 µM) | 0.35 µg/mL (≈ 1.06 µM) | 0.45 µg/mL (≈ 1.37 µM) |  |  |  |  |  | 0.64 µg/mL (≈ 1.94 µM) | 0.38 µg/mL (≈ 1.15 µM) | 
0.037 µg/mL (≈ 0.0929 µM) | 0.306 µg/mL (≈ 0.768 µM) |  | 14% | < 4.40 |  |  | COc1ccc(/C=C\c2cc(OC)c3c(c2)OCO3)cc1NC(=O)C(N)C(C)C (stereo not given) | 0.036 µg/mL (≈ 0.0903 µM) | 0.055 µg/mL (≈ 0.138 µM) | 0.064 µg/mL (≈ 0.161 µM) | 0.019 µg/mL (≈ 0.0477 µM) | 0.012 µg/mL (≈ 0.0301 µM) |  |  | 48 |  |  |  | 
0.05 µg/mL (≈ 0.124 µM) | 0.332 µg/mL (≈ 0.825 µM) |  | 15% | < 4.40 |  |  | COc1ccc(/C=C\c2cc(OC)c3c(c2)OCO3)cc1NC(=O)C(N)CS (stereo not given) | 0.0046 µg/mL (≈ 0.0114 µM) | 0.037 µg/mL (≈ 0.0919 µM) | 0.032 µg/mL (≈ 0.0795 µM) | 0.055 µg/mL (≈ 0.137 µM) | 0.2 µg/mL (≈ 0.497 µM) |  |  | 42 |  |  |  | 

More lines, now with the values behind:

Structure (SMILES) | GI50 (MCF7 [6]) | EC50 (P388) | inhibition [9] | inhibition [11] | pIC50 (Tubulin [12]) | pIC50 (Tubulin [13]) | GI50 (MCF7 [15]) | GI50 [1] | GI50 [2] | GI50 [3] | GI50 [4] | GI50 [5] | inhibition [7] | inhibition [8] | Mitotic index (MCF7 [10]) | pIC50 (Mus musculus) | GI50 [14] | GI50 [16] | inhibition [17]
COc1ccc(/C=C\c2cc(OC)c3c(c2)OCO3)cc1O [Combretastatin A-2] | 0.0042 µg/mL (≈ 0.014 µM) | 0.016 µg/mL (≈ 0.0533 µM) |  |  |  |  |  | 0.0054 µg/mL (≈ 0.018 µM) | 0.0083 µg/mL (≈ 0.0276 µM) | 0.043 µg/mL (≈ 0.143 µM) | 0.47 µg/mL (≈ 1.57 µM) | 0.014 µg/mL (≈ 0.0466 µM) | 92% | 79% |  |  |  |  | 
COc1ccc(/C=C/c2cc(OC)c3c(c2)OCO3)cc1P(=O)([O-])O.[Na+] | 0.045 µg/mL | 0.025 µg/mL |  |  |  |  |  | 0.053 µg/mL | 0.042 µg/mL | 0.41 µg/mL | 3.8 µg/mL | 2.1 µg/mL |  |  |  |  |  |  | 
COc1ccc(/C=C\c2cc(OC)c3c(c2)OCO3)cc1N.Cl | 0.0042 µg/mL | 0.0388 µg/mL |  |  |  |  |  | 0.0082 µg/mL | 0.0082 µg/mL | 0.0057 µg/mL | 0.035 µg/mL | 0.075 µg/mL |  |  |  |  |  |  | 
COc1ccc(/C=C\c2cc(OC)c(OC)c(OC)c2)cc1N |  |  |  |  |  |  |  |  |  |  |  |  |  |  |  | 8.29 |  |  | 
COc1ccc(/C=C\c2cc(OC)c3c(c2)OCO3)cc1N [listing 1 of 2 here] | 0.0047 µg/mL (≈ 0.0157 µM) |  |  |  | 5.51 |  |  |  |  | 0.005 µg/mL (≈ 0.0167 µM) |  |  |  |  |  |  |  |  | 
COc1ccc(/C=C\c2cc(OC)c3c(c2)OCO3)cc1NC(=O)C(N)Cc1ccc(O)cc1 (stereo not given) | 0.035 µg/mL (≈ 0.0757 µM) | 0.0475 µg/mL (≈ 0.103 µM) |  | 19% | < 4.40 |  |  | 0.018 µg/mL (≈ 0.0389 µM) | 0.0097 µg/mL (≈ 0.021 µM) | 0.012 µg/mL (≈ 0.0259 µM) | 0.022 µg/mL (≈ 0.0476 µM) | 0.0067 µg/mL (≈ 0.0145 µM) |  |  | 44 |  |  |  | 
COc1ccc(/C=C\c2cc(OC)c3c(c2)OCO3)cc1N [listing 2 of 2 here] |  |  |  |  |  |  |  |  |  |  |  |  | 94% | 84% and 87% |  |  |  |  | 95%
COc1ccc(/C=C\c2cc(OC)c(OC)c(OC)c2)cc1O [COMBRETASTATIN A4] |  |  |  |  | 5.68 |  |  |  |  |  |  |  |  |  | 57 | 7.74 |  |  | 
